This is an account of results in ChEMBL document CHEMBL1124015, “Methods for drug discovery: development of potent, selective, orally effective cholecystokinin antagonists” (J Med Chem, 1988).

SMILES strings stand for the structures.

The ED50 is the midpoint of the dose-response relation. Low values mean greater potency, high ones weaker potency. One may read the IC50 as the concentration that gives 50% inhibition. A higher IC50 goes with weaker potency in that assay.

The test system of the first assay is Mus musculus. Nature of the assay: Ability to antagonize CCK-8 inhibition of charcoal meal gastric emptying in mice, after oral administration. It counts as functional. The following applies: Stomach. The method in brief:
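Mice dosed orally with test compound at one or more dose levels (N ≥ 10/dose) 1 h before CCK-8 (80 μg/kg, sc). CCK-8 given 5 min before a charcoal meal. Gastric emptying measured 5 min after the meal.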
`CN1C(=O)C(NC(=O)c2cc3ccccc3[nH]2)N=C(c2ccccc2)c2ccccc21` (stereo not drawn) came in with a 50% effective dose (ED50) of 0.08 mg/kg.
The same measure, in the same setting: next, `CN1C(=O)[C@H](NC(=O)c2cc3ccccc3[nH]2)N=C(c2ccccc2)c2ccccc21`: 0.4 mg/kg; `CN1C(=O)[C@@H](NC(=O)c2cc3ccccc3[nH]2)N=C(c2ccccc2)c2ccccc21` [DEVAZEPIDE]: 0.04 mg/kg.

In the next assay the target is T1, Cholecystokinin receptor type A (Rattus norvegicus, UniProt P30551).
T1 sequence (P30551 whole entry): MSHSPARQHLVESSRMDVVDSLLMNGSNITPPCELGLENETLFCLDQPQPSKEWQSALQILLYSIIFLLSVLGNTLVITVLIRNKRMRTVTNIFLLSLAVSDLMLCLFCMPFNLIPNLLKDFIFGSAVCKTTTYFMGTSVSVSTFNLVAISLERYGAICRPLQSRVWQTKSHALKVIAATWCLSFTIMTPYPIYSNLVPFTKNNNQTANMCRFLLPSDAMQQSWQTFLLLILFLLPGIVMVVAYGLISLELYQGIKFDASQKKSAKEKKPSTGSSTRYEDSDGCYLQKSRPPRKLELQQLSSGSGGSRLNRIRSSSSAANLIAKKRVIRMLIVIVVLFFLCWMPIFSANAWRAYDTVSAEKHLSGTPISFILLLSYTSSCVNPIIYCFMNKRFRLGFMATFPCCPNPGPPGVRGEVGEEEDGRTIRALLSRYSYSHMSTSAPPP
Nature of the assay: Half-maximal inhibition of [125I]CCK-33 binding to cholecystokinin A receptor from rat pancreatic tissue.
Details: not given
Regarding `CCCCCc1ccc(C(=O)N[C@H]2N=C(c3ccccc3F)c3ccccc3N(C)C2=O)cc1`, the IC50 worked out at 0.69 µM.
The molecule `CN1C(=O)[C@@H](NC(=O)c2ccc(C(F)(F)F)cc2)N=C(c2ccccc2F)c2ccccc21` returned an IC50 of 0.011 µM.
Molecule `CN1C(=O)[C@@H](NC(=O)c2ccc(I)cc2)N=C(c2ccccc2F)c2ccccc21` returned a half-maximal inhibitory concentration (IC50) of 0.0008 µM.
The molecule `CN1C(=O)[C@@H](NC(=O)c2ccc(Br)cc2)N=C(c2ccccc2F)c2ccccc21` gave an IC50 of 0.0008 µM.
Turning to `CN1C(=O)[C@@H](NC(=O)c2cc3ccccc3[nH]2)N=C(c2ccccc2F)c2ccccc21`, the half-maximal inhibitory concentration (IC50) amounted to 0.006 µM.
The molecule `O=C(NC1N=C(c2ccccc2)c2ccccc2NC1=O)c1ccc(C(F)(F)F)cc1` (stereo not drawn) had an IC50 of 0.24 µM.
As to `CN1C(=O)C(NC(=O)c2ccc(Cl)cc2)[N+]([O-])=C(c2ccccc2F)c2ccccc21` (stereo not drawn), the IC50 came out at 0.066 µM.
On the same count and under the same terms, in the case of `CN1C(=O)C(NC(=O)[C@@H](Cc2ccccc2)NC(=O)OC(C)(C)C)N=C(c2ccccc2)c2ccccc21` (stereo partly drawn) it was 0.7 µM; in that of `O=C(NC1N=C(c2ccccc2F)c2ccccc2NC1=O)c1ccc([N+](=O)[O-])cc1` (stereo not drawn), 0.11 µM.
Consider `CN1C(=O)C(NC(=O)c2ccc(C(F)(F)F)cc2)N=C(c2ccccc2F)c2ccccc21` (stereo not drawn), for which the IC50 is 0.02 µM.
Molecule `NC1N=C(c2ccccc2F)c2ccccc2NC1=O` (stereo not drawn) displayed an IC50 greater than 100 µM.
The molecule `O=C(NC1N=C(c2ccccc2)c2ccccc2NC1=O)c1ccc(F)cc1` (stereo not drawn) returned a half-maximal inhibitory concentration (IC50) of 0.48 µM.
The molecule `NC1N=C(c2ccccc2)c2ccccc2NC1=O` (stereo not drawn) showed an IC50 greater than 100 µM.
The molecule `O=C(NC1N=C(c2ccccc2F)c2ccccc2NC1=O)c1cc2ccccc2[nH]1` (stereo not drawn) displayed an IC50 of 0.0021 µM.
In turn, `CN1C(=O)[C@H](NC(=O)[C@H](N)Cc2ccccc2)N=C(c2ccccc2)c2ccccc21` showed an IC50 of 100 µM.
`O=C(O)CN1C(=O)C(NC(=O)c2cc3ccccc3[nH]2)N=C(c2ccccc2F)c2ccccc21` (stereo not drawn) showed a half-maximal inhibitory concentration (IC50) of 0.0015 µM.
Molecule `COc1ccc2[nH]c(C(=O)NC3N=C(c4ccccc4F)c4ccccc4NC3=O)cc2c1` (stereo not drawn) had an IC50 of 0.2 µM.
Consider `O=C(NC1N=C(c2ccccc2)c2ccccc2NC1=O)c1cnccn1` (stereo not drawn), for which the IC50 is greater than 10 µM.
In turn, `N[C@H](Cc1ccccc1)C(=O)NC1N=C(c2ccccc2)c2ccccc2NC1=O` (stereo partly drawn) yielded a half-maximal inhibitory concentration (IC50) of 3.1 µM.
`O=C(NC1N=C(c2ccccc2F)c2ccccc2NC1=O)c1cc2cc(Cl)ccc2[nH]1` (stereo not drawn) had a half-maximal inhibitory concentration (IC50) of 0.071 µM. This IC50 is about 44-fold lower than that of the molecule before.
The same measure, in the same setting: in the case of `CCCc1ccc(C(=O)NC2N=C(c3ccccc3)c3ccccc3NC2=O)cc1` (stereo not drawn) it was 3.6 µM; in that of `CC(C)(C)OC(=O)N[C@H](Cc1ccccc1)C(=O)NC1N=C(c2ccccc2)c2ccccc2NC1=O` (stereo partly drawn), 2.7 µM; in that of `CSc1ccc(C(=O)NC2N=C(c3ccccc3)c3ccccc3NC2=O)cc1` (stereo not drawn), 0.22 µM.
Regarding `CC(C)(C)OC(=O)N[C@H](Cc1c[nH]c2ccccc12)C(=O)NC1N=C(c2ccccc2)c2ccccc2NC1=O` (stereo partly drawn), the half-maximal inhibitory concentration (IC50) amounted to 6 µM.
The same measure, in the same setting: in the case of `O=C(NC1N=C(c2ccccc2)c2ccccc2NC1=O)c1ccc(O)cc1` (stereo not drawn) it was 1.8 µM.
`CCOC(=O)CN1C(=O)C(NC(=O)c2ccc(Cl)cc2)N=C(c2ccccc2F)c2ccccc21` (stereo not drawn) showed a 50% inhibitory concentration (IC50) of 0.11 µM.
On the same count and under the same terms, next, `O=C1Nc2ccccc2C(c2ccccc2F)=NC1NC(=O)C(O)c1ccccc1` (stereo not drawn): 100 µM; `O=C(NC1N=C(c2ccccc2)c2ccccc2NC1=O)c1ccc2ccccc2c1` (stereo not drawn): 0.02 µM; `CN1C(=O)C(N(C)C(=O)c2ccccc2Cl)N=C(c2ccccc2)c2ccccc21` (stereo not drawn): 58 µM.
As to `CN1C(=O)C(NC(=O)c2ccccc2Cl)N=C(c2ccccc2)c2ccccc21` (stereo not drawn), the IC50 was found to be 3.4 µM. This IC50 is about 17-fold lower than that of the molecule before.
Molecule `CN1C(=O)C(NC(=O)c2ccc(C(C)(C)C)cc2)N=C(c2ccccc2F)c2ccccc21` (stereo not drawn) registered an IC50 of 0.1 µM. This IC50 lies about 34-fold lower than the previous one.
`O=C(/C=C/c1ccccc1)NC1N=C(c2ccccc2F)c2ccccc2NC1=O` (stereo not drawn) yielded an IC50 of 0.011 µM.
Same read-out and setting: in the case of `CN1C(=O)[C@@H](NC(=O)[C@H](N)Cc2ccccc2)N=C(c2ccccc2)c2ccccc21` it was 1.9 µM; in that of `CCCCCc1ccc(C(=O)NC2N=C(c3ccccc3F)c3ccccc3N(C)C2=O)cc1` (stereo not drawn), 1.1 µM.
The molecule `O=C1Nc2ccccc2C(c2ccccc2)=NC1NCCc1c[nH]c2ccccc12` (stereo not drawn) registered a 50% inhibitory concentration (IC50) of 3 µM.
The molecule `CC1(C(=O)NC2N=C(c3ccccc3F)c3ccccc3NC2=O)C=Cc2ccccc21` (stereo not drawn) yielded a concentration for half-maximal inhibition (IC50) of 0.022 µM.
For the molecule `O=C(NC1N=C(c2ccccc2F)c2ccccc2NC1=O)c1ccsc1` (stereo not drawn), the half-maximal inhibitory concentration (IC50) was 0.15 µM.
In turn, `O=C(NC1N=C(c2ccccc2F)c2ccccc2N(C(=O)c2ccc(Cl)cc2)C1=O)c1ccc(Cl)cc1` (stereo not drawn) yielded a half-inhibitory concentration (IC50) of 0.018 µM. This IC50 lies about 8.3-fold lower than the previous one.
Same read-out and setting: in the case of `O=C(NC1N=C(c2ccccc2F)c2ccccc2NC1=O)c1cc2ccccc2o1` (stereo not drawn) it was 0.009 µM.
On the same count and under the same terms, next, `CC(=O)NC1N=C(c2ccccc2F)c2ccccc2NC1=O` (stereo not drawn): 40 µM.
Turning to `O=C(NC1N=C(c2ccccc2F)c2ccccc2NC1=O)c1c(F)c(F)c(F)c(F)c1F` (stereo not drawn), the IC50 is greater than 10 µM.
Still for that read-out and setting: in the case of `O=C1Nc2ccccc2C(c2ccccc2F)=NC1NCc1cc2ccccc2[nH]1` (stereo not drawn) it was 0.087 µM.
The molecule `COc1ccc(C(=O)NC2N=C(c3ccccc3F)c3ccccc3NC2=O)cc1` (stereo not drawn) gave a concentration for half-maximal inhibition (IC50) of 0.096 µM.
Consider `O=C(NC1N=C(c2ccccc2F)c2ccccc2NC1=O)c1cc2cc(Br)ccc2[nH]1` (stereo not drawn), for which the half-maximal inhibitory concentration (IC50) was found to be 0.12 µM.
`N#Cc1ccc(C(=O)NC2N=C(c3ccccc3)c3ccccc3NC2=O)cc1` (stereo not drawn): the 50% inhibitory concentration (IC50) worked out at 0.73 µM. Compared with the last molecule, the IC50 is about 6.1-fold higher.
`O=C(NC1N=C(c2ccccc2)c2ccccc2NC1=O)c1ccccc1Cl` (stereo not drawn) registered an IC50 of 7.5 µM.
On to `CN(C(=O)c1cc2ccccc2[nH]1)C1N=C(c2ccccc2)c2ccccc2NC1=O` (stereo not drawn), for which the IC50 was determined as 13 µM. This IC50 is about 1.7-fold higher than that of the molecule before.
For the molecule `O=C(NC1N=C(c2ccccc2F)c2ccccc2NC1=O)c1ccc[nH]1` (stereo not drawn), the 50% inhibitory concentration (IC50) turned out to be 0.11 µM.
Take `Cc1ccc(C(=O)NC2N=C(c3ccccc3F)c3ccccc3NC2=O)cc1` (stereo not drawn): the IC50 worked out at 0.021 µM.
Still for that read-out and setting: next, `CN1C(=O)C(NC(=O)c2cc3ccccc3[nH]2)N=C(c2ccccc2F)c2ccccc21` (stereo not drawn): 0.0014 µM.
Regarding `O=C(Cc1cccc2sccc12)NC1N=C(c2ccccc2F)c2ccccc2NC1=O` (stereo not drawn), the IC50 came to 1 µM.
`O=C(O)CN1C(=O)C(NC(=O)c2ccc(Cl)cc2)N=C(c2ccccc2F)c2ccccc21` (stereo not drawn) had an IC50 of 0.032 µM.
Still for that read-out and setting: in the case of `CN(C)c1ccc(C(=O)NC2N=C(c3ccccc3F)c3ccccc3NC2=O)cc1` (stereo not drawn) it was 0.27 µM; in that of `Cn1c(C(=O)NC2N=C(c3ccccc3F)c3ccccc3NC2=O)cc2ccccc21` (stereo not drawn), 0.0047 µM.
Consider `CN1C(=O)C(NC(=O)c2cccc(I)c2)N=C(c2ccccc2F)c2ccccc21` (stereo not drawn), for which the half-maximal inhibitory concentration (IC50) came to 0.00075 µM.
The molecule `O=C(NC1N=C(c2ccccc2F)c2ccccc2NC1=O)c1cc2cc(O)ccc2[nH]1` (stereo not drawn) displayed an IC50 of 0.071 µM.
`O=C(NC1N=C(c2ccccc2)c2ccccc2NC1=O)c1cccc(Cl)c1` (stereo not drawn) displayed an IC50 of 0.081 µM.
Regarding `CCCCCc1ccc(C(=O)NC2N=C(c3ccccc3)c3ccccc3NC2=O)cc1` (stereo not drawn), the IC50 is 27 µM.
`O=C(NC1N=C(c2ccccc2)c2ccccc2NC1=O)c1ccc(Cl)c(Cl)c1` (stereo not drawn): the concentration for half-maximal inhibition (IC50) was 0.029 µM.
The molecule `O=C(NC1N=C(c2ccccc2)c2ccccc2NC1=O)c1ccc(Cl)cc1` (stereo not drawn) registered a half-maximal inhibitory concentration (IC50) of 0.041 µM.
